In ChEMBL document CHEMBL1944507, “Structure-activity relationships for amide-, carbamate-, and urea-linked analogues of the tuberculosis drug (6S)-2-nitro-6-{[4-(trifluoromethoxy)benzyl]oxy}-6,7-dihydro-5H-imidazo[2,1-b][1,3]oxazine (PA-824)” (J Med Chem, 2012):
pIC50: −log10 of the molar value. In brackets after ≈: the same amount, converted by molar mass.

How the values were obtained:
[1] = Chemical stability of the compound; assay type: physicochemical
[2] = AUC (0 to 24 hrs) in Sprague-Dawley rat at 20 mg/kg, po; assay type: ADME, organism-based; set-up: time < 24 hr, dose 20 mg/kg, route oral; conditions: plasma
[3] = Half life in CD-1 mouse plasma at 40 mg/kg, po; assay type: ADME, organism-based; set-up: dose 40 mg/kg, route oral
Procedure, shortened: (§1)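 CD-1 mice given a single oral dose of 40 mg/kg, suspended in 0.5% carboxymethylcellulose/0.08% Tween 80 in water. Plasma and lung samples quantified by LC-MS/MS. AUC extrapolated to infinity. Lung/plasma ratio is lung AUC divided by plasma AUC.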

[4] = Half life in high fat diet fed Beagle dog at 20 mg/kg, po; assay type: ADME, organism-based, Canis lupus familiaris; set-up: dose 20 mg/kg, route oral; conditions: in vivo
[5] = Tmax in Sprague-Dawley rat at 1 mg/kg, iv; assay type: ADME, organism-based; set-up: dose 1 mg/kg, route intravenous; conditions: in vivo
[6] = Cmax in high fat diet fed Beagle dog at 20 mg/kg, po; assay type: ADME, organism-based, Canis lupus familiaris; set-up: dose 20 mg/kg, route oral; conditions: in vivo
Salmonella typhimurium [7] = test: Induction of mutagenesis in Salmonella Typhimurium TA98 in absence of rat liver S9 fraction by Ames test; assay type: toxicity, organism-based; conditions: salmonella enterica subsp. enterica serovar typhimurium
Procedure, shortened: (§2)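 MicroAmes reverse mutation screen in Salmonella TA98 and TA100, preincubated with and without rat liver S9, at 0.25-250 μg/well.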

[8] = AUC (0 to infinity) in CD-1 mouse lung at 40 mg/kg, po; assay type: ADME, organism-based; set-up: dose 40 mg/kg, route oral, time infinity; procedure, shortened: as §1
[9] = AUC (0 to infinity) in CD-1 mouse plasma at 40 mg/kg, po; assay type: ADME, organism-based; set-up: dose 40 mg/kg, route oral, time infinity; procedure, shortened: as §1
[10] = Cmax in Sprague-Dawley rat at 20 mg/kg, po; assay type: ADME, organism-based; set-up: dose 20 mg/kg, route oral; conditions: in vivo
[11] = tested on: Mycobacterium tuberculosis; test: Antimicrobial activity against Mycobacterium tuberculosis infected in BALB/c mouse assessed as fold reduction in lung CFU at 100 mg/kg, po administered 11 days after post infection qd for 5 days per week for 3 weeks relative to PA-824; assay type: functional
Procedure, shortened: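 Groups of 7 M. tb-infected BALB/c mice dosed orally at 100 mg/kg daily, 5 days/week for 3 weeks, starting on day 11 postinfection. Readout is the average lung CFU reduction in treated mice divided by the average CFU reduction in mice given the reference nitroimidazooxazine.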

[12] = Half life in CD-1 mouse lung at 40 mg/kg, po; assay type: ADME, organism-based; set-up: dose 40 mg/kg, route oral; procedure, shortened: as §1
[13] = AUC (0 to 24 hrs) in Sprague-Dawley rat at 1 mg/kg, iv; assay type: ADME, organism-based; set-up: time < 24 hr, dose 1 mg/kg, route intravenous; conditions: plasma
[14] = Metabolic stability of the compound in CD-1 mouse liver microsomes assessed as compound remaining after 1 hr; assay type: ADME, Microsome; conditions: read-out: Stability
Procedure, shortened: (§3)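 Pooled human or CD-1 mouse liver microsomes incubated with compound for 1 h. Percentage of compound remaining calculated from analyte/internal standard peak area ratios.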

[15] = Metabolic stability of the compound in human liver microsomes assessed as compound remaining after 1 hr; assay type: ADME, Microsome; conditions: read-out: Stability; procedure, shortened: as §3
[16] = Oral bioavailability in Beagle dog at 20 mg/kg; assay type: ADME, organism-based, Canis lupus familiaris; conditions: in vivo
[17] = Half life in Sprague-Dawley rat at 1 mg/kg, iv; assay type: ADME, organism-based; set-up: dose 1 mg/kg, route intravenous; conditions: in vivo
[18] = Cmax in Sprague-Dawley rat at 1 mg/kg, iv; assay type: ADME, organism-based; set-up: dose 1 mg/kg, route intravenous; conditions: in vivo
[19] = AUC (0 to 72 hrs) in high fat diet fed Beagle dog at 20 mg/kg, po; assay type: ADME, organism-based, Canis lupus familiaris; set-up: time < 72 hr, dose 20 mg/kg, route oral; conditions: plasma
[20] = Cmax in Beagle dog at 2 mg/kg, iv; assay type: ADME, organism-based, Canis lupus familiaris; set-up: dose 2 mg/kg, route intravenous; conditions: in vivo
[21] = Kinetic solubility of the compound in water at pH 7 by HPLC analysis; assay type: physicochemical; conditions: read-out: Kinetic_solubility
[22] = AUC (0 to 72 hrs) in Beagle dog at 2 mg/kg, iv; assay type: ADME, organism-based, Canis lupus familiaris; set-up: time < 72 hr, dose 2 mg/kg, route intravenous; conditions: plasma
[23] = Tmax in Beagle dog at 20 mg/kg, po; assay type: ADME, organism-based, Canis lupus familiaris; set-up: dose 20 mg/kg, route oral; conditions: in vivo
[24] = Cmax in CD-1 mouse plasma at 40 mg/kg, po; assay type: ADME, organism-based; set-up: dose 40 mg/kg, route oral; procedure, shortened: as §1
[25] = Thermodynamic solubility of the compound at pH 7.4; assay type: physicochemical; conditions: buffer, read-out: Therm_solubility
[26] = Thermodynamic solubility of the compound at pH 1; assay type: physicochemical; conditions: buffer, read-out: Therm_solubility
[27] = molecular target: Voltage-gated inwardly rectifying potassium channel KCNH2 (Homo sapiens, UniProt Q12809); test: Inhibition of human Erg expressed in HEK293 cells by FAST patch clamp analysis; assay type: cell-based
[28] = Octanol-water partition coefficient, log P of the compound by shake-flask method; assay type: physicochemical
Procedure, shortened: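 Octanol-water partition coefficient measured by the shake-flask method.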

[29] = Plasma protein binding in human at 10 uM; assay type: ADME, cell-free; conditions: read-out: PPB (converted)
Procedure, shortened: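 Human plasma protein binding measured by equilibrium dialysis, with overnight incubation of compound at 10 μM containing 1% DMSO.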

Salmonella typhimurium [30] = test: Induction of mutagenesis in Salmonella Typhimurium TA100 in absence of rat liver S9 fraction by Ames test; assay type: toxicity, organism-based; conditions: salmonella enterica subsp. enterica serovar typhimurium; procedure, shortened: as §2
[31] = Half life in Beagle dog at 20 mg/kg, po; assay type: ADME, organism-based, Canis lupus familiaris; set-up: dose 20 mg/kg, route oral; conditions: in vivo
[32] = Tmax in Sprague-Dawley rat at 20 mg/kg, po; assay type: ADME, organism-based; set-up: dose 20 mg/kg, route oral; conditions: in vivo
[33] = Cmax in CD-1 mouse lung at 40 mg/kg, po; assay type: ADME, organism-based; set-up: dose 40 mg/kg, route oral; procedure, shortened: as §1
[34] = Cmax in Beagle dog at 20 mg/kg, po; assay type: ADME, organism-based, Canis lupus familiaris; set-up: dose 20 mg/kg, route oral; conditions: in vivo
Salmonella typhimurium [35] = test: Induction of mutagenesis in Salmonella Typhimurium TA98 in presence of rat liver S9 fraction by Ames test; assay type: toxicity, organism-based; conditions: salmonella enterica subsp. enterica serovar typhimurium; procedure, shortened: as §2
[36] = Oral bioavailability in Sprague-Dawley rat at 20 mg/kg; assay type: ADME, organism-based; conditions: in vivo
[37] = Tmax in high fat diet fed Beagle dog at 20 mg/kg, po; assay type: ADME, organism-based, Canis lupus familiaris; set-up: dose 20 mg/kg, route oral; conditions: in vivo
[38] = Half life in Beagle dog at 2 mg/kg, iv; assay type: ADME, organism-based, Canis lupus familiaris; set-up: dose 2 mg/kg, route intravenous; conditions: in vivo
[39] = Tmax in Beagle dog at 2 mg/kg, iv; assay type: ADME, organism-based, Canis lupus familiaris; set-up: dose 2 mg/kg, route intravenous; conditions: in vivo
[40] = AUC (0 to 72 hrs) in Beagle dog at 20 mg/kg, po; assay type: ADME, organism-based, Canis lupus familiaris; set-up: time < 72 hr, dose 20 mg/kg, route oral; conditions: plasma
[41] = tested on: Mycobacterium tuberculosis; test: Antimicrobial activity against Mycobacterium tuberculosis infected in chronic BALB/c mouse infection model assessed as fold reduction in lung CFU at 30 mg/kg, po administered daily 5 days a week for 8 weeks starting 50 days post-infection; assay type: functional
Procedure, shortened: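 Chronic infection model: groups of 7 M. tb-infected BALB/c mice given 30 mg/kg orally, daily 5 days/week for 8 weeks, starting about 50 days postinfection. Lung CFU reduction expressed relative to the reference drug.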

Salmonella typhimurium [42] = test: Induction of mutagenesis in Salmonella Typhimurium TA100 in presence of rat liver S9 fraction by Ames test; assay type: toxicity, organism-based; conditions: salmonella enterica subsp. enterica serovar typhimurium; procedure, shortened: as §2

Voltage-gated inwardly rectifying potassium channel KCNH2, sequence (Q12809 whole entry): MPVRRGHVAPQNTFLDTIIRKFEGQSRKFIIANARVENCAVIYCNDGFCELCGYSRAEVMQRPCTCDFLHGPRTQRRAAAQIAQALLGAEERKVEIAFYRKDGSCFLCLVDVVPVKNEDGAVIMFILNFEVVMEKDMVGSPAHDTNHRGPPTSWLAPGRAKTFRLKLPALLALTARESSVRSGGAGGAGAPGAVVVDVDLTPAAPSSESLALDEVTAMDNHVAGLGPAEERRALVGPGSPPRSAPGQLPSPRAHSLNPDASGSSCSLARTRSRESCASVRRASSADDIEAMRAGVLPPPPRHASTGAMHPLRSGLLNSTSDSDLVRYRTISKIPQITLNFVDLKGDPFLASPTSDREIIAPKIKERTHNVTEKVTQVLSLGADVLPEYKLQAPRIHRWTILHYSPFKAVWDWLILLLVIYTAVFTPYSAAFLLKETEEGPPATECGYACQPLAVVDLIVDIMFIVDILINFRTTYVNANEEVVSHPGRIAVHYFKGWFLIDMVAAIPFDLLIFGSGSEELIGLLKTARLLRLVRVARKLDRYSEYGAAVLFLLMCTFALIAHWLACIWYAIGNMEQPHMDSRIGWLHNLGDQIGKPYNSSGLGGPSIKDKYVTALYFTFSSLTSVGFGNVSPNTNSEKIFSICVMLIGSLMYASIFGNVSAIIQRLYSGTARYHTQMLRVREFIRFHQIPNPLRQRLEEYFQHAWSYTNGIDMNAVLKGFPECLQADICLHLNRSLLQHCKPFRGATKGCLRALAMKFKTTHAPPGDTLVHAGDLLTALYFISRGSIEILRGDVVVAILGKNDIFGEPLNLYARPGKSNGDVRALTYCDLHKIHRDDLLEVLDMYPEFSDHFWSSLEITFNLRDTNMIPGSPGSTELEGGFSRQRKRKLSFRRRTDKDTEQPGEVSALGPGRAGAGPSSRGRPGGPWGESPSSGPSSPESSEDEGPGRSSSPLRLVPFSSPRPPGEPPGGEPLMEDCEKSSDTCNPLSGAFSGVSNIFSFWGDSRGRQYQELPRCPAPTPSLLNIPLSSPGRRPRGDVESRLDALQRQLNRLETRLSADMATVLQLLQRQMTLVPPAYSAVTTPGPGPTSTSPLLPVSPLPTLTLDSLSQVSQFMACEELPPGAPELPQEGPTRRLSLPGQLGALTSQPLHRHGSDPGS

With `O=C(N[C@@H]1COc2nc([N+](=O)[O-])cn2C1)Oc1ccc(OC(F)(F)F)cc1` the Stability [1] was “Unstable”.
`O=C(O[C@@H]1COc2nc([N+](=O)[O-])cn2C1)N1CCN(c2ccc(OC(F)(F)F)cc2)CC1` showed an AUC(0-t) at 24 h [2] of 67400 ng·h/mL, a half-life [3] of 10.5 h and a half-life [4] of 30 h. The Tmax [5] was 4.98 min, the Cmax [6] was 5200 ng/mL and the Activity (Salmonella typhimurium [7]) was “Non-toxic”. It also gave an AUC(0-inf) [8] of 169000 ng·h/mL, an AUC(0-inf) [9] of 53400 ng·h/mL and a Cmax [10] of 4400 ng/mL. The “fold change (FC)” value [11] was 5.2, the half-life [12] was 10.5 h and the AUC(0-t) at 24 h [13] was 5930 ng·h/mL. The remaining at 1 h [14] was 85%, the remaining at 1 h [15] was 82% and the bioavailability [16] was 84%. For the same compound, the half-life [17] was 8.3 h, the Cmax [18] was 700 ng/mL and the AUC(0-t) at 72 h [19] was 182000 ng·h/mL. It also gave a Cmax [20] of 1700 ng/mL, a solubility kinetic [21] of 17 µg/mL (≈ 37.2 µM) and an AUC(0-t) at 72 h [22] of 27600 ng·h/mL. The Tmax [23] was 8 h, the Cmax [24] was 2500 ng/mL and the solubility thermodynamic [25] was 33 µM (≈ 15.1 µg/mL). The solubility thermodynamic [26] was 169 µM (≈ 77.3 µg/mL), the pIC50 [27] was under 4.52 and the logP [28] was 2.82. For the same compound, the fraction unbound at 10 µM [29] was 0.09, the Activity (Salmonella typhimurium [30]) was “Non-toxic” and the half-life [31] was 29 h. It also gave a Tmax [32] of 5 h, a Cmax [33] of 11700 ng/mL and a Cmax [34] of 5800 ng/mL. The Activity (Salmonella typhimurium [35]) was “Non-toxic”, the bioavailability [36] was 57% and the Tmax [37] was 12 h. It also gave a half-life [38] of 28 h, a Tmax [39] of 0.5 h and an AUC(0-t) at 72 h [40] of 232000 ng·h/mL. For the same compound, the “fold change (FC)” value [41] was 0.92 and the Activity (Salmonella typhimurium [42]) was “Non-toxic”.
